The results in this text go back to the RNAGym collection of RNA variant scans (doi:10.1002/anie.201605470).

B1: Osa-1-4 twister ribozyme (parent)
chain: CCGCCUAACACUGCCAAUGCCGGUCCCAAGCCCGGAUAAAAGUGGAGGGGGCGG

In this series the parent is B1. Kind of series: self-cleavage, relative activity (ratio to wild type); higher = more cleavage; co-transcriptional. The essentials:
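Relative activity is the fraction cleaved divided by that of the wild-type ribozyme. The library came from a DNA template for a 54-nucleotide Oryza sativa twister ribozyme, doped at the 48 positions downstream of the cleavage site with 97 % wild-type base and 1 % of each other base. After 2 h of in vitro transcription at 37 °C with co-transcriptional self-cleavage, the RNA was reverse-transcribed with a template-switching oligonucleotide, amplified by PCR and deep-sequenced, and reads with or without upstream sequence gave the cleavage status.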
For the variant A46G G13U, the self-cleavage stood at 0.01.
As to A46G G13A, the self-cleavage was found to be 0.02.
As to A46G G13C, the self-cleavage is 0.02.
The same measure for A46G C15U: 0.04.
Next, A46G C15G: 0.04.
Next, A46G C15A: 0.06; G45U: 0.17; G45C: 0.06.
Consider G45U U37C, for which the self-cleavage stood at 0.17.
The same measure for G45U U37G: 0.21.
G45U U37A: the self-cleavage amounted to 0.09.
Next, A46G U24G: 0.02; A46G U24A: 0.04; A46G U24C: 0.04.
For the variant A46C G49A, the self-cleavage came out at 0.04.
The same measure for A46C G49C: 0.03; for A46C G49U: 0.04.
Turning to A46C C9A, the self-cleavage turned out to be 0.03.
Consider A46C C9G, for which the self-cleavage is 0.05.
The same measure for A46C C9U: 0.02; for A46C U18A: 0.06.
Turning to A46C U18G, the self-cleavage is 0.14.
Consider A46C U18C, for which the self-cleavage is 0.06.
The same measure for A46G C33U: 0.06.
Consider A46G C33A, for which the self-cleavage was 0.04.
Next, A46G C33G: 0.03.
Next, A46G G35U: 0.08; A46G G35C: 0.05.
Regarding A46G G35A, the self-cleavage turned out to be 0.07.
For the variant A46C U37G, the self-cleavage was determined as 0.09.
Next, A46C U37A: 0.05.
With A46C U37C, the self-cleavage was determined as 0.07.
Next, A46G C14A: 0.03; A46G C14U: 0.03.
Next, A46G C14G: 0.04.
G45U G48C: the self-cleavage was 0.04.
The same measure for G45U G48A: 0.04; for G45U G48U: 0.04; for A46U C26G: 0.03.
The same measure for A46U C26A: 0.02; for A46U C26U: 0.06; for A46C G23A: 0.04.
For the variant A46C G23U, the self-cleavage was 0.03.
Next, A46C G23C: 0.02.
The same measure for G45C U12C: 0.05.
Next, G45C U12G: 0.05; G45C U12A: 0.06.
Turning to A46G C27A, the self-cleavage worked out at 0.05.
The same measure for A46G C27G: 0.04; for A46G C27U: 0.04; for A46U C21G: 0.02.
The same measure for A46U C21A: 0.07; for A46U C21U: 0.06; for A46U C11A: 0.06.
On to A46U C11U, for which the self-cleavage came out at 0.08.
Next, A46U C11G: 0.05.
Next, A46C C27U: 0.04.
Take A46C C27A: the self-cleavage amounted to 0.03.
Take A46C C27G: the self-cleavage came out at 0.01.
The same measure for A46C C52G: 0.09.
The same measure for A46C C52U: 0.08.
Regarding A46C C52A, the self-cleavage turned out to be 0.07.
In the case of A46C G34A, the self-cleavage is 0.06.
Regarding A46C G34C, the self-cleavage is 0.05.
A46C G34U: the self-cleavage worked out at 0.04.
In the case of A46C G19U, the self-cleavage was determined as 0.04.
The same measure for A46C G19A: 0.05; for A46C G19C: 0.02.
The same measure for G45U U18C: 0.14; for G45U U18A: 0.14; for G45U U18G: 0.19.
Next, A46U C25U: 0.06; A46U C25A: 0.03.
In the case of A46U C25G, the self-cleavage is 0.04.
The same measure for A46C G45U: 0.02.
Take A46C G45C: the self-cleavage is 0.03.
Next, A46C G45A: 0.05.
Consider A46G G22A, for which the self-cleavage was 0.08.
Regarding A46G G22C, the self-cleavage is 0.02.
The same measure for A46G G22U: 0.06.
With A46G U37C, the self-cleavage stood at 0.08.
The same measure for A46G U37A: 0.05.
Next, A46G U37G: 0.09; A46C G42A: 0.04.
The same measure for A46C G42U: 0.02; for A46C G42C: 0.04.
In the case of A46C C31A, the self-cleavage was 0.01.
The same measure for A46C C31U: 0.04; for A46C C31G: 0.02.
On to A46G A8G, for which the self-cleavage came out at 0.04.
As to A46G A8C, the self-cleavage was 0.03.
Regarding A46G A8U, the self-cleavage came out at 0.03.
The same measure for A46C A7G: 0.04; for A46C A7C: 0.03; for A46C A7U: 0.02.
The same measure for A46G C31U: 0.05.
As for A46G C31G, the self-cleavage worked out at 0.03.
Next, A46G C31A: 0.01; G45U G50A: 0.12.
For the variant G45U G50U, the self-cleavage came out at 0.09.
The same measure for G45U G50C: 0.07; for A46G U43G: 0.12.
In the case of A46G U43C, the self-cleavage is 0.04.
For the variant A46G U43A, the self-cleavage was determined as 0.06.
In the case of G45C U18G, the self-cleavage stood at 0.09.
The same measure for G45C U18C: 0.1.
In the case of G45C U18A, the self-cleavage turned out to be 0.06.
Regarding G45C G47C, the self-cleavage was 0.05.
Turning to G45C G47A, the self-cleavage is 0.05.
On to G45C G47U, for which the self-cleavage was 0.05.
The same measure for G45A U37C: 0.55.
Next, G45A U37G: 0.58; A46C U43A: 0.06.
Next, A46C U43G: 0.05; A46C U43C: 0.05.
As for G45U U12G, the self-cleavage was 0.07.
The same measure for G45U U12A: 0.06; for G45U U12C: 0.06.
The same measure for G45U G54C: 0.06; for G45U G54A: 0.1; for G45U G54U: 0.2.
Regarding A46G G23U, the self-cleavage was determined as 0.03.
For A46G G23C, the self-cleavage came out at 0.02.
The same measure for A46G G23A: 0.05; for G45U G51U: 0.05; for G45U G51C: 0.04.
In the case of G45U G51A, the self-cleavage was 0.08.
Next, A46C G48C: 0.03.
A46C G48U: the self-cleavage was 0.02.
Next, A46C G48A: 0.04; A46G G44A: 0.05; A46G G44U: 0.07.
The same measure for A46G G44C: 0.05; for G45U G47A: 0.04.
Turning to G45U G47C, the self-cleavage was found to be 0.04.
As for G45U G47U, the self-cleavage is 0.06.
With G45C U43A, the self-cleavage is 0.06.
The same measure for G45C U43C: 0.06.
Regarding G45C U43G, the self-cleavage stood at 0.04.
Next, A46G G53A: 0.07; A46G G53U: 0.07; A46G G53C: 0.03.
G45C G49U: the self-cleavage stood at 0.03.
The same measure for G45C G49A: 0.04; for G45C G49C: 0.04.
Next, A46C G35U: 0.05; A46C G35A: 0.06.
For A46C G35C, the self-cleavage came to 0.04.
The same measure for A46G C9G: 0.07; for A46G C9U: 0.03; for A46G C9A: 0.03.
Regarding A46G C26U, the self-cleavage was 0.04.
Next, A46G C26G: 0.02; A46G C26A: 0.03.
Take A46C C11G: the self-cleavage is 0.03.
Next, A46C C11A: 0.04.
Consider A46C C11U, for which the self-cleavage came out at 0.05.
For the variant A46C C14U, the self-cleavage stood at 0.03.
Next, A46C C14G: 0.03.
The same measure for A46C C14A: 0.02; for A46G U18G: 0.13; for A46G U18C: 0.07.
The same measure for A46G U18A: 0.06; for A46G G51U: 0.05; for A46G G51A: 0.05.
For A46G G51C, the self-cleavage was found to be 0.04.
Next, A46G C20U: 0.07.
